Measurements: ChEMBL document CHEMBL4689842, “EUbOPEN Chemogenomics Library wave 1” (2021)

Test system: U2OS
Assay: Multiplex assay against U2OS
Format: toxicity, cell-based
Settings: human
How it was run: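 Four dyes were applied at seeding to live cells: Hoechst33342, BioTracker Green Microtubule Cytoskeleton Dye, MitoTracker Red and Annexin V Alexa Fluor 680. Imaging after compound addition used a CQ1 microscope at 37°C and 5% CO2. CellPathfinder machine-learning gating then sorted cells into Hoechst high-intensity objects or normal cells, normal cells into healthy, pyknosed or fragmented nuclei, and pyknosed cells into mitotic or apoptotic, with tubulin, mitochondrial-mass and membrane-permeability phenotypes given as per cents of healthy-nucleus cells.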

[1] = 12 h, 1 µM, compound concentration 1 uM, replicate 1
[2] = 12 h, 1 µM, compound concentration 1 uM, replicate 2
[3] = 12 h, 10 µM, compound concentration 10 uM, replicate 1
[4] = 12 h, 10 µM, compound concentration 10 uM, replicate 2
[5] = 24 h, 1 µM, compound concentration 1 uM, replicate 1
[6] = 24 h, 1 µM, compound concentration 1 uM, replicate 2
[7] = 24 h, 10 µM, compound concentration 10 uM, replicate 1
[8] = 24 h, 10 µM, compound concentration 10 uM, replicate 2
[9] = 48 h, 1 µM, compound concentration 1 uM, replicate 1
[10] = 48 h, 1 µM, compound concentration 1 uM, replicate 2
[11] = 48 h, 10 µM, compound concentration 10 uM, replicate 1
[12] = 48 h, 10 µM, compound concentration 10 uM, replicate 2

Cc1ccccc1C(c1ccccc1C)N1C2CCC1CC(O)(c1ccccc1)C2 (centres undefined)
Population Healthy Nuclei (%) [1]: 82% | Population Mitotic Cells (%) [1]: 66% | Population Normal (%) [1]: 89% | Total Cell Count [1]: 131 | Population Healthy Nuclei (%) [2]: 81% | Population Mitotic Cells (%) [2]: 50% | Population Normal (%) [2]: 90% | Total Cell Count [2]: 80 | Population Healthy Nuclei (%) [3]: 73% | Population Mitotic Cells (%) [3]: 64% | Population Normal (%) [3]: 96% | Total Cell Count [3]: 158 | Population Healthy Nuclei (%) [4]: 81% | Population Mitotic Cells (%) [4]: 60% | Population Normal (%) [4]: 86% | Total Cell Count [4]: 71 | Population Healthy Nuclei (%) [5]: 82% | Population Mitotic Cells (%) [5]: 88% | Population Normal (%) [5]: 97% | Total Cell Count [5]: 149 | Population Healthy Nuclei (%) [6]: 77% | Population Mitotic Cells (%) [6]: 80% | Population Normal (%) [6]: 95% | Total Cell Count [6]: 89 | Population Healthy Nuclei (%) [7]: 74% | Population Mitotic Cells (%) [7]: 65% | Total Cell Count [7]: 201 | Population Healthy Nuclei (%) [8]: 65% | Population Mitotic Cells (%) [8]: 50% | Population Normal (%) [8]: 93% | Total Cell Count [8]: 85 | Population Healthy Nuclei (%) [9]: 89% | Population Mitotic Cells (%) [9]: 68% | Total Cell Count [9]: 157 | Population Healthy Nuclei (%) [10]: 88% | Population Mitotic Cells (%) [10]: 87% | Population Normal (%) [10]: 97% | Total Cell Count [10]: 98 | Population Healthy Nuclei (%) [11]: 71% | Population Mitotic Cells (%) [11]: 43% | Population Normal (%) [11]: 95% | Total Cell Count [11]: 289 | Population Healthy Nuclei (%) [12]: 68% | Population Mitotic Cells (%) [12]: 40% | Population Normal (%) [12]: 85% | Total Cell Count [12]: 141

CC(C)NC(=O)N1CC[C@H](NC2=Nc3cc(F)ccc3N(CC(F)F)c3ccc(Cl)cc32)C1
Population Apoptotic (%) [1]: 50% | Population Fragmented Nuclei (%) [1]: 11% | Population Healthy Nuclei (%) [1]: 75% | Population Hoechst High Intensity Objects (%) [1]: 7% | Population Membrane Permeable-Phenotype (%) [1]: 7% | Population Mitochondria Different-Phenotype (%) [1]: 8% | Population Mitotic Cells (%) [1]: 50% | Population Normal (%) [1]: 92% | Population Pyknosed Nuclei (%) [1]: 13% | Population Tubulin-Different-Phenotype (%) [1]: 19% | Total Cell Count [1]: 469 | Population Apoptotic (%) [2]: 33% | Population Fragmented Nuclei (%) [2]: 5% | Population Healthy Nuclei (%) [2]: 89% | Population Hoechst High Intensity Objects (%) [2]: 9% | Population Membrane Permeable-Phenotype (%) [2]: 4% | Population Mitochondria Different-Phenotype (%) [2]: 18% | Population Mitotic Cells (%) [2]: 66% | Population Normal (%) [2]: 90% | Population Pyknosed Nuclei (%) [2]: 5% | Population Tubulin-Different-Phenotype (%) [2]: 14% | Total Cell Count [2]: 293 | Population Apoptotic (%) [3]: 47% | Population Fragmented Nuclei (%) [3]: 11% | Population Healthy Nuclei (%) [3]: 72% | Population Hoechst High Intensity Objects (%) [3]: 11% | Population Membrane Permeable-Phenotype (%) [3]: 4% | Population Mitochondria Different-Phenotype (%) [3]: 52% | Population Mitotic Cells (%) [3]: 52% | Population Normal (%) [3]: 88% | Population Pyknosed Nuclei (%) [3]: 15% | Population Tubulin-Different-Phenotype (%) [3]: 89% | Total Cell Count [3]: 96 | Population Apoptotic (%) [4]: 0% | Population Fragmented Nuclei (%) [4]: 6% | Population Healthy Nuclei (%) [4]: 81% | Population Hoechst High Intensity Objects (%) [4]: 13% | Population Membrane Permeable-Phenotype (%) [4]: 13% | Population Mitochondria Different-Phenotype (%) [4]: 63% | Population Mitotic Cells (%) [4]: 100% | Population Normal (%) [4]: 86% | Population Pyknosed Nuclei (%) [4]: 11% | Population Tubulin-Different-Phenotype (%) [4]: 58% | Total Cell Count [4]: 62 | Population Apoptotic (%) [5]: 53% | Population Fragmented Nuclei (%) [5]: 9% | Population Healthy Nuclei (%) [5]: 78% | Population Hoechst High Intensity Objects (%) [5]: 6% | Population Membrane Permeable-Phenotype (%) [5]: 10% | Population Mitochondria Different-Phenotype (%) [5]: 28% | Population Mitotic Cells (%) [5]: 46% | Population Normal (%) [5]: 93% | Population Pyknosed Nuclei (%) [5]: 12% | Population Tubulin-Different-Phenotype (%) [5]: 21% | Total Cell Count [5]: 453 | Population Apoptotic (%) [6]: 50% | Population Fragmented Nuclei (%) [6]: 5% | Population Healthy Nuclei (%) [6]: 88% | Population Membrane Permeable-Phenotype (%) [6]: 6% | Population Mitochondria Different-Phenotype (%) [6]: 19% | Population Mitotic Cells (%) [6]: 50% | Population Pyknosed Nuclei (%) [6]: 5% | Population Tubulin-Different-Phenotype (%) [6]: 9% | Total Cell Count [6]: 281 | Population Apoptotic (%) [7]: 56% | Population Fragmented Nuclei (%) [7]: 14% | Population Healthy Nuclei (%) [7]: 61% | Population Hoechst High Intensity Objects (%) [7]: 6% | Population Membrane Permeable-Phenotype (%) [7]: 15% | Population Mitochondria Different-Phenotype (%) [7]: 61% | Population Mitotic Cells (%) [7]: 43% | Population Normal (%) [7]: 93% | Population Pyknosed Nuclei (%) [7]: 23% | Population Tubulin-Different-Phenotype (%) [7]: 79% | Total Cell Count [7]: 112 | Population Apoptotic (%) [8]: 83% | Population Fragmented Nuclei (%) [8]: 13% | Population Healthy Nuclei (%) [8]: 73% | Population Hoechst High Intensity Objects (%) [8]: 10% | Population Membrane Permeable-Phenotype (%) [8]: 6% | Population Mitochondria Different-Phenotype (%) [8]: 57% | Population Mitotic Cells (%) [8]: 16% | Population Normal (%) [8]: 90% | Population Pyknosed Nuclei (%) [8]: 13% | Population Tubulin-Different-Phenotype (%) [8]: 51% | Total Cell Count [8]: 75 | Population Apoptotic (%) [9]: 52% | Population Fragmented Nuclei (%) [9]: 10% | Population Healthy Nuclei (%) [9]: 77% | Population Membrane Permeable-Phenotype (%) [9]: 3% | Population Mitochondria Different-Phenotype (%) [9]: 23% | Population Mitotic Cells (%) [9]: 47% | Population Pyknosed Nuclei (%) [9]: 11% | Population Tubulin-Different-Phenotype (%) [9]: 23% | Total Cell Count [9]: 499 | Population Apoptotic (%) [10]: 25% | Population Fragmented Nuclei (%) [10]: 4% | Population Healthy Nuclei (%) [10]: 87% | Population Hoechst High Intensity Objects (%) [10]: 6% | Population Membrane Permeable-Phenotype (%) [10]: 10% | Population Mitochondria Different-Phenotype (%) [10]: 26% | Population Mitotic Cells (%) [10]: 75% | Population Normal (%) [10]: 93% | Population Pyknosed Nuclei (%) [10]: 7% | Population Tubulin-Different-Phenotype (%) [10]: 22% | Total Cell Count [10]: 259 | Population Apoptotic (%) [11]: 82% | Population Fragmented Nuclei (%) [11]: 23% | Population Healthy Nuclei (%) [11]: 47% | Population Hoechst High Intensity Objects (%) [11]: 6% | Population Membrane Permeable-Phenotype (%) [11]: 20% | Population Mitochondria Different-Phenotype (%) [11]: 44% | Population Mitotic Cells (%) [11]: 17% | Population Normal (%) [11]: 93% | Population Pyknosed Nuclei (%) [11]: 29% | Population Tubulin-Different-Phenotype (%) [11]: 76% | Total Cell Count [11]: 160 | Population Apoptotic (%) [12]: 69% | Population Fragmented Nuclei (%) [12]: 13% | Population Healthy Nuclei (%) [12]: 60% | Population Hoechst High Intensity Objects (%) [12]: 13% | Population Membrane Permeable-Phenotype (%) [12]: 41% | Population Mitochondria Different-Phenotype (%) [12]: 61% | Population Mitotic Cells (%) [12]: 30% | Population Normal (%) [12]: 86% | Population Pyknosed Nuclei (%) [12]: 25% | Population Tubulin-Different-Phenotype (%) [12]: 58% | Total Cell Count [12]: 115
